From ChEMBL document CHEMBL1144259, “2-Mercaptoimidazoles, a new class of potent CCR2 antagonists” (Bioorg Med Chem Lett, 2005)

Test: Inhibitory activity against MCP-1 induced Calcium flux in […]
Assay type: functional, cell-based
Details: Homo sapiens, THP-1
Outline: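 THP-1 cells loaded 30 min with 4 µM Fluo-3 AM at 2 million cells/mL (RPMI, 20 mM HEPES, 0.1% BSA, 5 mM probenecid). Washed into HEPES saline with 1.25 mM CaCl2, 2.5 mM probenecid and 0.1% BSA. Plated at 150,000 cells/well, preincubated 20 min with compound, then stimulated with 10^-7 M hMCP-1. FLIPR fluorescence recorded from 10 s before to 2 min after; maximal signal used.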

| Compound | IC50 |
| --- | --- |
| CCC(c1ccc(Cl)c(Cl)c1)n1c(C(=O)O)cnc1S (stereo not given) | > 10000 nM |
| CCC(c1ccc(Cl)c(Cl)c1)n1c(CO)cnc1S (stereo not given) | > 10000 nM |
| CCCCNC(=O)c1cnc(S)n1C(CC)c1ccc(F)c(F)c1 (stereo not given) | > 10000 nM |
| CCC(c1ccc(C(F)(F)F)c(F)c1)n1c(C(=O)OC)cnc1S (stereo not given) | 2000 nM |
| CCC(c1ccc(Cl)c(Cl)c1)n1c(S)nc(C(=O)O)c1C(=O)OC (stereo not given) | > 10000 nM |
| CCC(c1ccc(C(F)(F)F)c(F)c1)n1c(S)nc(C(=O)OC)c1C(=O)OC (stereo not given) | 20 nM |
| CCC(c1ccc(Cl)c(Cl)c1)n1c(C(=O)OC)cnc1S (stereo not given) | 200 nM |
| COC(=O)c1cnc(S)n1C(c1ccc(Cl)c(Cl)c1)C1CC1 (stereo not given) | 2000 nM |
| COCC(c1ccc(Cl)c(Cl)c1)n1c(C(=O)OC)cnc1S (stereo not given) | 316 nM |
| CCC(c1ccc(F)c(F)c1)n1c(C(=O)N2CCOCC2)cnc1S (stereo not given) | > 10000 nM |
| CCC(c1cccc(Cl)c1)n1c(C(=O)OC)cnc1S (stereo not given) | > 10000 nM |
| CCCC(c1ccc(Cl)c(Cl)c1)n1c(C(=O)OC)cnc1S (stereo not given) | 158 nM |
| CCC(c1ccccc1Cl)n1c(C(=O)OC)cnc1S (stereo not given) | > 10000 nM |
| COC(=O)c1cnc(S)n1C(c1ccc(Cl)c(Cl)c1)c1cccs1 (stereo not given) | > 10000 nM |
| CCC(c1ccc(C)c(C)c1)n1c(C(=O)OC)cnc1S (stereo not given) | > 10000 nM |
| CCC(c1ccc(Cl)c(Cl)c1)n1c(S)nc(C(=O)NC)c1C(=O)NC (stereo not given) | 398 nM |
| CCC(c1ccc(F)c(F)c1)n1c(C(=O)NC)cnc1S (stereo not given) | 2000 nM |
| CCC(c1cc(Cl)cc(Cl)c1)n1c(C(=O)OC)cnc1S (stereo not given) | > 10000 nM |
| CCC(c1ccc(Cl)c(Cl)c1)n1c(C(=O)NC)cnc1S (stereo not given) | 316 nM |
| CCC(c1ccc(Cl)c(Cl)c1)n1c(S)nc(C)c1C(=O)NC (stereo not given) | > 10000 nM |
| CCC(c1ccc(Br)c(Br)c1)n1c(C(=O)OC)cnc1S (stereo not given) | 251 nM |
| CCC(c1ccccc1)n1c(C(=O)OC)cnc1S (stereo not given) | > 10000 nM |
| CC[C@@H](c1ccc(Cl)c(Cl)c1)n1c(C(=O)OC)cnc1S | 126 nM |
| CCOC(=O)c1cnc(S)n1C(CC)c1ccc(F)c(F)c1 (stereo not given) | 316 nM |
| CCC(c1ccc(Cl)c(Cl)c1)n1c(C(=O)OC(C)C)cnc1S (stereo not given) | 316 nM |
| CCC(c1ccc(F)c(C(F)(F)F)c1)n1c(S)nc(C(=O)OC)c1C(=O)OC (stereo not given) | 100 nM |
| COC(=O)c1cnc(S)n1C(c1ccc(Cl)c(Cl)c1)c1ccc(Cl)c(Cl)c1 | > 10000 nM |
| CCC(c1ccc(Cl)c(Cl)c1)n1c(S)nc(C)c1C(=O)OC (stereo not given) | 251 nM |

| Compound | IC50 |
| --- | --- |
| CCC(c1ccc(F)c(F)c1)n1c(C(=O)NCC(C)C)cnc1S (stereo not given) | > 10000 nM |
| CCC(c1cc(F)cc(F)c1)n1c(C(=O)OC)cnc1S (stereo not given) | > 10000 nM |
| COC(=O)c1cnc(S)n1C(C)(C)c1ccc(Cl)c(Cl)c1 | > 10000 nM |
| CCC(c1ccc(Cl)c(Cl)c1)n1c(S)nc(C(N)=O)c1C(N)=O (stereo not given) | 63.1 nM |
| CC[C@@H](c1ccc(F)c(F)c1)n1c(S)nc(C(=O)OC)c1C(=O)OC | 7.94 nM |
| CCC(c1ccc(F)c(F)c1)n1c(C(=O)N2CCCCC2)cnc1S (stereo not given) | > 10000 nM |
| CCC(c1ccc(Cl)c(Cl)c1)n1c(C#N)cnc1S (stereo not given) | 631 nM |
| CCC(c1ccc(OC)c(OC)c1)n1c(C(=O)OC)cnc1S (stereo not given) | > 10000 nM |
| CC[C@@H](c1ccc(Cl)c(Cl)c1)n1c(C(N)=O)cnc1S | 39.8 nM |
| CCC(c1ccc(F)c(F)c1)n1c(S)nc(C(=O)OC)c1C(=O)OC (stereo not given) | 10 nM |
| CC[C@@H](c1ccc(Cl)c(Cl)c1)n1c(S)nc(C(=O)OC)c1C(=O)OC | 7.94 nM |
| CCC(c1ccc(Cl)c(Cl)c1)n1c(S)nc(C(=O)OC)c1C(=O)OC (stereo not given) | 10 nM |
| CCC(c1ccc(F)c(F)c1)n1c(C(=O)OC)cnc1S (stereo not given) | 1260 nM |
| CCC(c1cccc(Oc2ccccc2)c1)n1c(C(=O)OC)cnc1S (stereo not given) | > 10000 nM |
| COC(=O)c1cnc(S)n1C(C)c1ccc(Cl)c(Cl)c1 (stereo not given) | 251 nM |
| CCC(c1ccc(C(F)(F)F)cc1)n1c(C(=O)OC)cnc1S (stereo not given) | > 10000 nM |
| CCC(c1ccc(Cl)c(Cl)c1)n1c(C(N)=O)cnc1S (stereo not given) | 50.1 nM |
| CCC(c1ccc(Cl)c(Cl)c1)n1c(S)nc(C(=O)OC)c1C#N (stereo not given) | 39.8 nM |
| CC[C@H](c1ccc(Cl)c(Cl)c1)n1c(C(=O)OC)cnc1S | 1580 nM |
| CC[C@H](c1ccc(F)c(F)c1)n1c(S)nc(C(=O)OC)c1C(=O)OC | 2000 nM |
| CCC(c1ccc(F)c(C(F)(F)F)c1)n1c(C(=O)OC)cnc1S (stereo not given) | 1000 nM |
| CCC(c1ccc(Cl)c(Cl)c1)n1c(S)nc(C(N)=O)c1C#N (stereo not given) | 126 nM |
| CCC(c1ccc(F)c(F)c1)n1c(C(=O)N2CCCC2)cnc1S (stereo not given) | > 10000 nM |
| COC(=O)c1cnc(S)n1C(c1ccc(Cl)c(Cl)c1)C1CCCCC1 (stereo not given) | 10000 nM |
| CCC(c1ccc(F)c(F)c1)n1c(C(N)=O)cnc1S (stereo not given) | 501 nM |
| CC[C@H](c1ccc(Cl)c(Cl)c1)n1c(C(N)=O)cnc1S | 10000 nM |
| CCC(c1ccc(Cl)cc1)n1c(C(=O)OC)cnc1S (stereo not given) | > 10000 nM |
